Most compounds without a hit are left out; they make up all but 2.1% or so of the library.
Apaf-1 inh = inhibitors of human Apaf-1 apoptosome, primary screen, biochemical, DEVD-Rh110 fluorescence, uHTS; hit rate 0.71% among 330,000; inhibition, % at 20 µM; Apoptotic protease-activating factor 1 (Homo sapiens), O14727; reconstituted apoptosome caspase-3 activity; active = inhibition of at least 40% at 20 µM;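 note: plate controls were DMSO wells for no effect and DEVD-CHO caspase inhibitor wells for full effect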
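Material: cell-free apoptosome with Apaf-1, procaspase-3 and caspase-9; Buffer or medium: Hepes pH 7.5 with detergent and BSA; Reagent: cytochrome c trigger plus (Z-DEVD)2-Rh110 caspase-3 substrate; Times: compound with Apaf-1, dATP, procaspase-3 30 min, then 50 min reaction, room temperature; Technique: Rh110 fluorescence intensity.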
PP1 inh = PP1-alpha phosphatase inhibitors, primary screen, counter-screen for PP5 inhibitor project, biochemical, fluorescence, OMFP substrate, single point | Serine/threonine-protein phosphatase PP1-alpha catalytic subunit (Homo sapiens), P62136 | purified PP1alpha | inhibition, % at 6.7 µM | hit rate 0.9% among 320,000;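 active = inhibition above the mean inhibition of all tested compounds plus 3 SD, computed separately for each screening campaign, cut at about 15% in these data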
GSTO1 counter = inhibitors of recombinant GSTO1, primary screen, counter-screen for RBBP9 inhibitor project, biochemical, fluorescence polarization; inhibition, % at 5.96 µM; activity-based probe fluorescence polarization; AID 1974, 2009; Glutathione S-transferase omega-1 (Homo sapiens), P78417; hit rate 1.1% among 300,000;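 active = inhibition above the campaign mean inhibition plus 3 SD, cut at about 35% in these data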;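 note: 0% = GSTO1-1 with DMSO and 100% = wells lacking GSTO1-1 enzyme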
Target sequence (P78417 whole entry, looked up): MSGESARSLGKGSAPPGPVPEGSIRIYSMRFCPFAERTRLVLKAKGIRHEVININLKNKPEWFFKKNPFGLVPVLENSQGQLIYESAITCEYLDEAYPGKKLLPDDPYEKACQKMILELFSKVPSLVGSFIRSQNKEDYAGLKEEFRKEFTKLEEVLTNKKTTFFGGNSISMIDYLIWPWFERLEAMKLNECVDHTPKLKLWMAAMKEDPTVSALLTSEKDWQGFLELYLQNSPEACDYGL
TDP2 inh = human TDP2 enzyme inhibitors, primary screen, biochemical, epi absorbance, recombinant enzyme. AID 720702, 2013. T5PNP hydrolysis, p-nitrophenol absorbance 415 nm. hit rate 0.34% among 370,000. Tyrosyl-DNA phosphodiesterase 2 (Homo sapiens), O95551. inhibition, % at 12.8 µM;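 active = inhibition above the mean of all tested compounds plus 3 SD, set per campaign, cut at about 25% in these data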;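 note: 0% = DMSO with enzyme and 100% = buffer with substrate but no TDP2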
Target sequence (O95551 whole entry, looked up): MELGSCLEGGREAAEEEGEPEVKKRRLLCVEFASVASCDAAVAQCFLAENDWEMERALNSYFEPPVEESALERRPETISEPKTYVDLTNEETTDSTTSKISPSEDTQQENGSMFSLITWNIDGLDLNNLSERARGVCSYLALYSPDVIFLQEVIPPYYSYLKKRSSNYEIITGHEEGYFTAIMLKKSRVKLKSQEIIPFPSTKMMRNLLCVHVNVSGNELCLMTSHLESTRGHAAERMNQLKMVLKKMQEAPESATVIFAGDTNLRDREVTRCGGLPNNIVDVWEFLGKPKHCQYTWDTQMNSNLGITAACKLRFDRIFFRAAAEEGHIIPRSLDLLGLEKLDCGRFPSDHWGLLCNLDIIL
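System – recombinant human TDP2 · Quantity – TDP2 enzyme at 120 nM final · Doses – single concentration, 12.8 µM nominal, with 1% DMSO · Incubation – 2 h at 37 °C · Measured by – epi absorbance of p-nitrophenol freed from T5PNP by hydrolysis · Read-out – % inhibition relative to enzyme-containing and enzyme-free wells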
PP5 inh = PP5 phosphatase inhibitors, primary screen, biochemical, fluorescence; Serine/threonine-protein phosphatase 5 (Homo sapiens), P53041; purified PP5c, OMFP substrate fluorescence; inhibition, % at 6.7 µM; hit rate 0.18% among 320,000;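 active = inhibition above the campaign's mean inhibition across all tested compounds plus 3 SD, cut at about 9.5% in these data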;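 note: 0% = DMSO only and 100% = 100 µM cantharidin control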
Starred values were filed as active, the others as inactive; · = not tested or not shown.

SMILES	Apaf-1 inh	PP1 inh	GSTO1 counter	TDP2 inh	PP5 inh
Cc1cc(C)c(S(=O)(=O)Nc2ccc(-c3cn4ccccc4n3)cc2)c(C)c1	8	1	-1	-6	5
CC(C)c1ccc(CN2CCN(C(=O)CCl)CC2)cc1	·	·	·	-2	·
Cc1ccc(NC(=O)CSc2nnc(-c3ccco3)c(-c3ccco3)n2)cc1	37	8	37*	20	2
O=C(NCC(F)(F)F)c1ccc(S(=O)(=O)Nc2ccccc2N2CCCC2)cc1	54*	·	·	-2	·
CC(=O)Nc1ccc(Nc2ccccc2)cc1	-16	-3	2	-10	-1
CCOc1ccccc1CNc1ccc(O)cc1	·	·	·	26*	·
Clc1cccc(-c2nnc(SC/C=C/c3ccccc3)n2Cc2ccco2)c1	14	16*	4	·	2
Cc1cc(C(=O)CCl)c(C)n1-c1cccc(S(=O)(=O)N2CCOCC2)c1	-2	0	94*	-5	2
O=C(O)CN1C(=O)/C(=C\c2cc(Br)ccc2OCc2ccccc2F)SC1=S	12	16*	-4	7	0
CNC(=S)N1CCN(c2c(F)cc3c(=O)c(C(=O)O)cn(C4CC4)c3c2OC)CC1C (centres undefined)	-4	16*	5	-1	5
CCN(CC)Cc1c(C(=O)N/N=C/c2ccc(OCc3ccccc3C)cc2)nnn1-c1nonc1N	20	16*	2	5	4
C[C@H]1[C@@H](NC(=O)C2CCOC2)CC[C@@]23CCCN2C(=O)CCC[C@@H]13 (some centres undefined)	·	·	·	-7	·
Oc1ccc(O)cc1	·	2	56*	·	1
Cc1ccc(SCC(=O)OCC(=O)N(CCC#N)c2ccccc2)cc1C	9	-5	6	10	-1
O=C(Nn1c(C2CCCCC2)nc2ccccc2c1=O)c1ccc([N+](=O)[O-])cc1Cl	0	17*	7	8	1
Nc1ccc(S(=O)(=O)Nc2nccc(/C=C/c3ccc(Cl)cc3)n2)cc1	-3	1	-19	-1	2
CCOc1ccc(NC(=O)CSc2nnc(-c3n[nH]c4c3CCC4)n2N)cc1	·	·	·	14	·
O=C(O)c1cc(S(=O)(=O)Nc2ccc3oc(=O)sc3c2)ccc1O	6	2	60*	0	-1
COc1cc(NS(=O)(=O)c2ccc(NC(=S)NC(=O)c3sc4ccccc4c3Cl)cc2)nc(OC)n1	·	-2	-9	2	-1
CCOC(=O)C(C)(C)N(Cc1cccc(C)c1)S(=O)(=O)c1ccc(Cl)c([N+](=O)[O-])c1	15	-2	61*	-12	4
COc1ccc(NC(=O)N2CCCC2C(=O)NC23CC4CC(CC(C4)C2)C3)cc1 (centres undefined)	6	1	8	-7	-1
O=C(Cn1nnc(-c2ccncc2)n1)Nc1ccc(F)cc1F	·	·	·	6	·
COc1ccc(S(=O)(=O)N2CCCCCC2)cc1C(=O)N(C)CCOc1ccccc1	55*	-5	5	-6	0
C[C@H]1[C@@H](c2ccccc2)Oc2ccc(Cl)cc2S(=O)(=O)N1Cc1ccc(Cl)cc1	·	·	·	-3	·
O=c1[nH]c(C2CCCN(S(=O)(=O)c3ccccc3Cl)C2)nc2c1nnn2Cc1ccc2c(c1)OCCO2 (centres undefined)	25	16*	14	-1	2
SMILES	Apaf-1 inh	PP1 inh	GSTO1 counter	TDP2 inh	PP5 inh
COc1ccc(/C=N\NC(=O)c2cc(O)c(O)c(O)c2)cc1CN1CCN(c2ccc(F)cc2)CC1	·	4	52*	4	4
O=C(NC1CCS(=O)(=O)C1)Oc1ccccc1 (centres undefined)	51*	-7	-3	6	2
CCc1ccccc1NC(=O)c1ccc([N+](=O)[O-])s1	-3	-1	41*	-8	-1
CCOc1ccc(NC(=S)Nc2ccc(OCC)cc2)cc1	-1	-3	1	-5	-1
N#CC1(NC(=O)COC(=O)c2ccc(-c3ccc(O)cc3)cc2)CCCCC1	-2	16*	·	5	2
CCN(CC)C(=O)c1ccc(C(CCOC(=O)Oc2ccccc2)c2ccc(OC)cc2)cc1 (centres undefined)	·	·	·	3	·
COCCCN1C(=O)C(O)=C(C(=O)c2ccc(C)o2)C1c1cccc(Br)c1 (centres undefined)	-2	18*	2	-3	2
Cc1ccc(-c2nnn(CC(=O)Nc3ccc(S(=O)(=O)N4CCC(C)CC4)cc3)n2)cc1	-16	16*	1	-1	3
CSc1nnc(-c2ccco2)c(-c2ccco2)n1	20	5	36*	23	3
COC(=O)[C@]12C[C@H](CC(=O)NCc3ccc(OC)c(OC)c3)C(=O)N(Cc3ccc(Cl)cc3Cl)C1=C[C@H](C1CCCC1)O[C@@H]2C	·	·	·	-3	·
COc1ccc(S(=O)(=O)Nc2cccc3ccc(O)cc23)cc1	-3	-1	0	2	4
O=C(O)c1ccc2c(c1)C(=O)/C(=C/c1ccccc1)C2=O	37	1	56*	9	2
COc1ccc(C2/C=C\CN(C(=O)Nc3ccccc3-c3ccccc3)CC(=O)N2Cc2ccc(F)cc2)cc1 (centres undefined)	24	16*	-2	·	5
CC(C)CN=C(NS(=O)(=O)c1ccccc1)C(Cl)(Cl)Cl	3	-3	78*	5	-2
Cc1cc(NS(=O)(=O)c2ccc(NC(=O)c3ccc([N+](=O)[O-])s3)cc2)nc(C)n1	21	·	·	11	·
O=c1oc2ccccc2c(O)c1Cc1cc(Cl)c2cccnc2c1O	-1	16*	-41	-14	-2
COC(=O)c1ccc(C2C(C(=O)c3ccc(C)o3)=C(O)C(=O)N2c2cc(C)on2)cc1 (centres undefined)	1	16*	-3	-11	1
Cc1n[nH]c(=S)n1/N=C/c1ccc(-c2ccc(Cl)cc2)o1	-22	2	-7	-4	2
Cc1ccc(-c2cc3c(nn2)-c2ccccc2C3=O)cc1	27	6	17	10	0
COc1cc(CNc2ncnc3c2ncn3[C@H]2CN(CCc3ccccc3)C[C@@H](CO)O2)cc(OC)c1OC	·	·	·	-2	·
CCn1c(Cc2cccs2)nnc1SCC(=O)Nc1ccc(OCc2ccccc2)cc1	·	·	·	8	·
CCOc1cc(/C=N/NC(=O)CNc2ccc(C)cc2)ccc1OC(=O)c1ccccc1	12	15*	-9	3	2
